Reference: paper PMC4576835 (Clinical and experimental pharmacology & physiology, 2009)
One block for each compound: values may come before it.

Assays:
[1] = biological target: T1, glypican-1 binding to Slit protein (Homo sapiens, UniProt O94813, DEL1116-1124); assay: ELISA of glypican-1–Fc binding to immobilised human full-length Slit-2
T1 sequence (O94813 with tags, fused parts or gaps DEL1116-1124): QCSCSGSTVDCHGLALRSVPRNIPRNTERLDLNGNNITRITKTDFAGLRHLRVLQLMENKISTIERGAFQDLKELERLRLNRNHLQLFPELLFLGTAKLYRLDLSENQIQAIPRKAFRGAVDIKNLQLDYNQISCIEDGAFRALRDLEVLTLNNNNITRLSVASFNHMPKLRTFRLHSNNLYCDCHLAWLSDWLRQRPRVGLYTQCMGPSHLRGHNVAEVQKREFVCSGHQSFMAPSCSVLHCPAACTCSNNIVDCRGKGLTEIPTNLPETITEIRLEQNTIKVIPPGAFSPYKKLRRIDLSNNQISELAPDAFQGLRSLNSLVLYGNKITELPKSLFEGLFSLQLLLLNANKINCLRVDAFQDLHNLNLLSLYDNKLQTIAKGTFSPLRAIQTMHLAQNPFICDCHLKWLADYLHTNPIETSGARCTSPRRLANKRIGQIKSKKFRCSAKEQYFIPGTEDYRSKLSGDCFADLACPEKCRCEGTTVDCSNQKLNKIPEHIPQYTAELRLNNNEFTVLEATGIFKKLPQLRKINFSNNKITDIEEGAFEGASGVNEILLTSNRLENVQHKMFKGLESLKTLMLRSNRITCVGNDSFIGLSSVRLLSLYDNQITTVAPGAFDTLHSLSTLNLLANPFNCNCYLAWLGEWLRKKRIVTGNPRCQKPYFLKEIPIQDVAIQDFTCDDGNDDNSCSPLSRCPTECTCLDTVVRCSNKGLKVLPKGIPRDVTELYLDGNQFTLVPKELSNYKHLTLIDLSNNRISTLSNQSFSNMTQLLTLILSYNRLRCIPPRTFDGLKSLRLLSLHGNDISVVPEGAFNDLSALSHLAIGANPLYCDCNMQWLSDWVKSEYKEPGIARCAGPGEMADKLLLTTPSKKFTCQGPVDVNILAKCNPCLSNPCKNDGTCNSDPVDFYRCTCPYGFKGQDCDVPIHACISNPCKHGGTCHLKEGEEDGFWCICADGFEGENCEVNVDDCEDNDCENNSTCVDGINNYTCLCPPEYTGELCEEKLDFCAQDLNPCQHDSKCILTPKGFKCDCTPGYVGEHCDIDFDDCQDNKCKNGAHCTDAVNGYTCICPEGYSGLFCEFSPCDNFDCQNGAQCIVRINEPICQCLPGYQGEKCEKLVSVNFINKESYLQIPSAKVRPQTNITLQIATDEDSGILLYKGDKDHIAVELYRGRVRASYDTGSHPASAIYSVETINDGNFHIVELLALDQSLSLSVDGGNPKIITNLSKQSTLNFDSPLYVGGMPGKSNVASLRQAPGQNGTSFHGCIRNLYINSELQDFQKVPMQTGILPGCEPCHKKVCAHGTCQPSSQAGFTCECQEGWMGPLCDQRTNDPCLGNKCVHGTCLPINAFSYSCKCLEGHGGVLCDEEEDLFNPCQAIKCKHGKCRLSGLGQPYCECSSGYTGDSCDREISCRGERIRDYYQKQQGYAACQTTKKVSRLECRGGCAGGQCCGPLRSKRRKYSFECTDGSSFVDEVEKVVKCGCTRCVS
Method in brief: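 Wells coated overnight with His-tagged uncleavable full-length human Slit-2 (HEK293-expressed, Ni-agarose purified), 5 μg/well in PBS; blocked 2 h with 10% FBS/TBST. Glycanated glypican-1–Fc (HEK293, DEAE then protein A) added at 1 μg/mL in PBS, 18 h, room temperature. Detection: biotinylated anti-human Fc, HRP-streptavidin, o-phenylenediamine, 450 nm. Non-specific binding from BSA-coated wells; bound amount read from glypican-1–Fc standard curve; replicates.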

[2] = in whole blood; cited from earlier work

- inhibition of glypican binding to Slit ([1]; at 5 μmol/L): 61%
- inhibition of glypican binding to Slit ([1]; at 50 μmol/L): 67%
Compound: O=S(=O)(O)c1cc2c(O)c(c1)Cc1cc(S(=O)(=O)O)cc(c1O)Cc1cc(S(=O)(=O)O)cc(c1O)Cc1cc(S(=O)(=O)O)cc(c1O)Cc1cc(S(=O)(=O)O)cc(c1O)Cc1cc(S(=O)(=O)O)cc(c1O)Cc1cc(S(=O)(=O)O)cc(c1O)Cc1cc(S(=O)(=O)O)cc(c1O)C2 [GL-522-Y-1, cyclic octaphenol-octasulphonic acid]
- anticoagulant activity [2]: no significant anticoagulant activity

- inhibition of glypican–Slit binding (in words) ([1]; at concentrations up to 50 μmol/L): completely inactive
Compound: CO[C@H]1O[C@H](COS(=O)(=O)O)[C@@H](O[C@@H]2O[C@@H](C(=O)O)[C@@H](O[C@H]3O[C@H](COS(=O)(=O)O)[C@@H](O[C@@H]4O[C@H](C(=O)O)[C@@H](O[C@H]5O[C@H](COS(=O)(=O)O)[C@@H](O)[C@H](O)[C@H]5NS(=O)(=O)O)[C@H](O)[C@H]4O)[C@H](OS(=O)(=O)O)[C@H]3NS(=O)(=O)O)[C@H](O)[C@H]2OS(=O)(=O)O)[C@H](O)[C@H]1NS(=O)(=O)O [fondaparinux]

- inhibition at 5 µM ([1]; read-out: inhibition of glypican binding to Slit): 53%
Compound: Cc1ccc(C(=O)Nc2ccc(S(=O)(=O)O)c3cc(S(=O)(=O)O)cc(S(=O)(=O)O)c23)cc1NC(=O)c1cccc(NC(=O)Nc2cccc(C(=O)Nc3cc(C(=O)Nc4ccc(S(=O)(=O)O)c5cc(S(=O)(=O)O)cc(S(=O)(=O)O)c45)ccc3C)c2)c1 [suramin]
